Measurements as given in ChEMBL document CHEMBL4808167, “Design, Synthesis, and Evaluation of Small Molecule Gαq/11 Protein Inhibitors for the Treatment of Uveal Melanoma” (J Med Chem, 2021).
Active and inactive are the calls of the source. No cut-off for these calls is given here. Starred links: 1 amine or outer side, 2 acyl side, 3 side chain; linkers in the order of their positions; H or OH if unused. Positions of bridges follow the written chain, without caps; N, C: chain ends. Non-standard residues stand in square brackets, D forms with d. Residues, ends and D or L forms follow the SMILES beside them. *: point of attachment. Leu(3R-OH,Nα-propionyl) = CCC(=O)N[C@H](C(=O)*)[C@H](O)C(C)C; X1 = CC(C)[C@@H](O[*:3])[C@H](N[*:1])C(=O)[*:2]; NMeT = CN[C@H](C(=O)O)[C@@H](C)O; dPhLac = O=C(O)[C@H](O)Cc1ccccc1; NMeA = CN[C@@H](C)C(=O)O; NMeDha = C=C(NC)C(=O)O

How the values were obtained:
[1] = molecular target: T1, GNAQ/GNA11 (Homo sapiens) (UniProt P50148+P29992); assay: Binding affinity to Galphaq/11 (unknown origin) expressed in HEK293 cells cotransfected with AT1R/Galphaq-RLuc8/ Ggamma2-venus/Gbeta1 assessed as inhibition of Ang-II induced-BRET signal at 100 uM preincubated for 1 hr followed by Ang-II addition by BRET assay; format: cell-based
Method in brief: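 HEK293 cells transiently transfected with AT₁R, Gαq-RLuc8, Gγ2-Venus and untagged Gβ1. Replated 24 h later, washed with HBS, starved 10 min, then pretreated with compound for 1 h at 37 °C. AngII added, followed by coelenterazine. BRET ratio taken as Venus emission (520−570 nm) over RLuc8 emission (370−480 nm). Mean ± SD, n = 3.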

[2] = molecular target: T1, GNAQ/GNA11 (Homo sapiens); assay: Inhibition of Galphaq/11 (unknown origin) expressed in CHO cells coexpressing M1 receptor assessed as reduction in carbachol-induced IP1 accumulation at 10 uM preincubated for 1 hr followed by carbachol stimulation and measured after 1 hr by HTRF assay relative to control; format: cell-based; conditions: time 2.0 hrs
CHO [3] = assay: Cytotoxicity against chinese hamster CHO cells overexpressing M1 receptor assessed as cell viability at 5 uM after 2 hrs by CCK8 assay; format: cell-based, Cricetulus griseus
Method in brief: (§1)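 CHO cells stably expressing the M₁ receptor were treated with a range of compound concentrations for 2 h or 24 h. Viability measured by CCK-8 and given as percentage. Mean ± SD of three independent experiments.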

MP41 [4] = assay: Inhibition of cell migration in human MP41 cells at 15 uM incubated for 48 hrs by transwell migration assay; format: functional, cell-based
Method in brief: (§2)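 Transwell migration: 92.1 and MP41 cells (RPMI-1640, 10% FBS) seeded 1 × 10⁴/well in upper chamber in serum-free medium, 20% FBS medium below; overnight at 37 °C, then compound for 48 h. Non-migrated cells swabbed off; lower cells crystal violet-stained 30 min, counted by light microscopy. Mean SD of three independent experiments.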

[5] = Antiproliferative activity against human 92.1 cells assessed as inhibition of cell growth after 72 hrs by CCK8 assay; format: functional, cell-based; conditions: Homo sapiens, 921, 72 h
Method in brief: (§3)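 92.1 or MP41 cells in RPMI-1640 with 10% FBS were seeded at 3 × 10³ cells/well. Exposed to serial concentrations for 72 h at 37 °C, 5% CO₂. CCK-8 added for 1−4 h, absorbance read at 450 nm. IC₅₀ from concentration−response curve fit, mean ± SD.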

[6] = Antitumor activity against human MP41 cells xenografted in nude BALB/c mouse assessed as tumor growth inhibition at 10 mg/kg, ip administered for once daily for 21 days and measured every 3 days; format: functional; conditions: 504 h, time 21 day, read-out: TGI
Method in brief: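 MP41 tumours were passaged subcutaneously mouse-to-mouse in nude BALB/c mice (6−8 weeks, 20−25 g). Tertiary recipients randomized, n = 8/group, given 10 or 30 (mg/kg)/d ip or vehicle for 21 days. Tumour size (V = A × B² × π/6, caliper) and body weight taken every 3 days; tumours excised and weighed on day 22. TGI computed versus the vehicle group.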

[7] = molecular target: T1, GNAQ/GNA11 (Homo sapiens); assay: Inhibition of Galphaq/11 (unknown origin) expressed in HEK293 cells cotransfected with AT1R assessed as inhibition of Ang-II induced calcium release at 100 uM preincubated for 30 mins followed by Ang-II addition by Fluo-4AM dye based fluorescence assay; format: cell-based
Method in brief: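 HEK293 cells transfected with AT₁R, washed in HBSS with 0.1% BSA and loaded with Fluo-4 AM for 1 h at 37 °C. Washed, then pretreated with compound at 100 μM for 30 min. AngII at varying concentrations added 20 s into the fluorescence recording. Mean ± SD, n = 3.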

[8] = Antiproliferative activity against human MP41 cells assessed as inhibition of cell growth after 72 hrs by CCK8 assay; format: functional, cell-based; conditions: MP41, 72 h; method in brief: as §3
921 [9] = assay: Inhibition of cell migration in human 921 cells at 15 uM incubated for 48 hrs by transwell migration assay; format: functional, cell-based
Method in brief: (§4)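 92.1 or MP41 cells (1 × 10⁴/well) seeded in serum-free medium in the upper transwell chamber, with 20% FBS medium below. Left overnight, then treated 48 h. Non-migrated cells swabbed off; cells on the lower side stained with crystal violet 30 min and counted by light microscopy (×40 for migration, ×100 for invasion). Mean ± SD, n = 3.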

MP41 [10] = assay: Inhibition of cell invasion in human MP41 cells at 5 to 15 uM incubated for 48 hrs by transwell assay; format: functional, cell-based; conditions: dose 5-15 µM; method in brief: as §4
921 [11] = assay: Inhibition of cell invasion in human 921 cells at 5 to 15 uM incubated for 48 hrs by transwell assay; format: functional, cell-based; conditions: dose 5-15 µM; method in brief: as §4
CHO [12] = assay: Cytotoxicity against chinese hamster CHO cells overexpressing M1 receptor assessed as cell viability at 1.25 to 20 uM after 2 to 24 hrs by CCK8 assay; format: cell-based, Cricetulus griseus; conditions: dose lower 1.25 µM, time lower 2 hrs, dose upper 20 µM, time upper 24 hrs; method in brief: as §1
CHO [13] = assay: Induction of morphological changes in chinese hamster CHO cells overexpressing M1 receptor at 10 to 20 uM after 2 hrs by light microscopic analysis; format: cell-based, Cricetulus griseus; conditions: dose 10-20 µM
Method in brief: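 CHO-M₁ cells were treated with compound at 10 or 20 μM for 2 h, and changes in cell morphology were examined by microscopy.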

MP41 [14] = assay: Inhibition of cell migration in human MP41 cells at 30 uM incubated for 48 hrs by Transwell migration assay; format: functional, cell-based; method in brief: as §2
GNAQ/GNA11 [15] = molecular target: T2, GNAQ/GNA11 (Homo sapiens, UniProt P50148+P29992); assay: Inhibition of Galphaq/11 (unknown origin); format: protein assay
T2 sequence (P50148 whole entry): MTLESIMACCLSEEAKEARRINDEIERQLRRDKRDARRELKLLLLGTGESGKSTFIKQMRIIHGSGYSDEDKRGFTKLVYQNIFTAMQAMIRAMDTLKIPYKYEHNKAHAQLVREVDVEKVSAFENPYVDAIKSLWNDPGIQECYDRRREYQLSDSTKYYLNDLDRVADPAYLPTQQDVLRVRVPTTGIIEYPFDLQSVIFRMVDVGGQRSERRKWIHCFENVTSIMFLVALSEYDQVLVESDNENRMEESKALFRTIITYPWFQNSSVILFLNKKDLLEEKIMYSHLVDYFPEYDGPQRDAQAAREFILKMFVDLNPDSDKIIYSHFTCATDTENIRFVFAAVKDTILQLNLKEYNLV
T2 sequence (P29992 whole entry): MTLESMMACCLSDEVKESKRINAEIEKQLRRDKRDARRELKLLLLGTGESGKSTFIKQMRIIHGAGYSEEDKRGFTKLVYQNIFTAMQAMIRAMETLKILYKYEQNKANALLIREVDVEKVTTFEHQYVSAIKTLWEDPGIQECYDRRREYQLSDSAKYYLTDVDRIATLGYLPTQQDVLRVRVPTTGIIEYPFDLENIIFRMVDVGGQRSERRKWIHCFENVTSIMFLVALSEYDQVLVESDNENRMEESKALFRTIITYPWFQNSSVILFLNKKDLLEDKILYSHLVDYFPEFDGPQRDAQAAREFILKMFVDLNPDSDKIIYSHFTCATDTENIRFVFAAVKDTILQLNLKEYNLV
Method in brief: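 Carbachol-stimulated IP₁ accumulation in CHO cells stably expressing the M₁ receptor, read by HTRF. Cells (2 × 10⁴/well) in assay buffer with 0.2% BSA were preincubated with compound for 1 h at 37 °C. Carbachol (final 9 μM, ~EC₈₀) was then added with LiCl (final 20 mM) for 1 h at 37 °C plus 1 h at room temperature. Values are % inhibition at 10 μM or IC₅₀, three independent experiments.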

GNAQ/GNA11 [16] = molecular target: T2, GNAQ/GNA11; assay: Inhibition of Galphaq/11 (unknown origin) expressed in CHO cells coexpressing M1 receptor assessed as reduction in carbachol-induced IP1 accumulation preincubated for 1 hr followed by carbachol stimulation and measured after 1 hr by HTRF assay; format: cell-based

Activity [1]	inhibition [2] [%]	Activity [7]	IC50 (GNAQ/GNA11 [16]) [µM]	Structure (SMILES)	Activity (CHO [3])	inhibition (MP41 [4])	IC50 [5] [µM]	inhibition in vivo at 10 mg/kg [6] [%]	IC50 [8] [µM]	inhibition 921 [9]	inhibition (MP41 [10])	inhibition 921 [11]	Activity (CHO [12])	Activity (CHO [13])	inhibition (MP41 [14])	IC50 (GNAQ/GNA11 [15]) [µM]
Active	25.8	inactive		N[C@H](CSSC[C@@H](N)C(=O)N1CCn2cc(-c3ccccc3)nc2[C@@H]1CC1CCCCC1)C(=O)N1CCn2cc(-c3ccccc3)nc2[C@@H]1CC1CCCCC1	Toxic	Active	6.8	35.9	10.5	Active	Active	Active	Toxic	Toxic	Active	
				C=C1C(=O)N[C@@H](C)C(=O)N(C)[C@@H](C)C(=O)N[C@@H]([C@H](OC(=O)[C@@H](NC(=O)CC)[C@H](O)C(C)C)C(C)C)C(=O)N(C)[C@@H]([C@@H](C)OC)C(=O)O[C@H](C(C)C)[C@H](NC(C)=O)C(=O)O[C@H](Cc2ccccc2)C(=O)N1C (Ac-[X1][dPhLac][NMeDha]A[NMeA][X1](Leu(3R-OH,Nα-propionyl))[NMeT](Me); ester 1-C)												0.032
Active	32.6	inactive		N[C@@H](CS)C(=O)N1CCn2cc(-c3ccccc3)nc2[C@@H]1CC1CCCCC1		Active	4.8		2.3	Active	Active	Active			Active	
	34		48.6	N[C@@H](Cc1ccc(O)cc1)C(=O)N1CCn2cc(-c3ccccc3)nc2[C@@H]1CC1CCCCC1			10.7		22.6							
